Measurements reported in ChEMBL document CHEMBL4480385, “Design, synthesis and molecular docking studies of novel N-arylsulfonyl-benzimidazoles with anti Trypanosoma cruzi activity” (Eur J Med Chem, 2019).

Legend:
[1] = Inhibition of Trypanosoma cruzi apoenzyme form of PFK
[2] = Inhibition of Trypanosoma cruzi holoenzyme form of PFK
[3] = system: Trypanosoma cruzi; experiment: Inhibition of PFK in Trypanosoma cruzi IRHOD/CO/2008/SN3 epimastigotes assessed as change in D-lactate excretion at IC25 after 96 hrs by 1H NMR analysis relative to control; set-up: scale not given: the % may be the effect or the level left
Method in brief: (§1)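 SN3 epimastigotes (starting at 5 × 10⁵ cells/mL) were incubated with compound for 96 h at 28 °C, alongside drug-free control cultures. Cells were pelleted at 400 g for 10 min. Excreted end products in the supernatant were identified and quantified by ¹H NMR against a DSS reference signal, and compared with the controls.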

[4] = system: Vero; experiment: Cytotoxicity against African green monkey Vero cells after 72 hrs by propidium iodide/fluorescein diacetate staining based flow cytometry; assay type: cell-based; settings: Chlorocebus sabaeus
[5] = system: Trypanosoma cruzi; experiment: Inhibition of PFK in Trypanosoma cruzi IRHOD/CO/2008/SN3 epimastigotes assessed as change in L-alanine excretion at IC25 after 96 hrs by 1H NMR analysis relative to control; set-up: scale not given: the % may be the effect or the level left; method in brief: as §1
[6] = Selectivity index, ratio of IC50 for African green monkey Vero cells to IC50 for Trypanosoma cruzi IRHOD/CO/2008/SN3 epimastigotes; assay type: toxicity; settings: read-out: Ratio IC50
[7] = system: Trypanosoma cruzi; experiment: Inhibition of PFK in Trypanosoma cruzi IRHOD/CO/2008/SN3 epimastigotes assessed as change in succinate excretion at IC25 after 96 hrs by 1H NMR analysis relative to control; set-up: scale not given: the % may be the effect or the level left; method in brief: as §1
[8] = system: Trypanosoma cruzi; experiment: Inhibition of PFK in Trypanosoma cruzi IRHOD/CO/2008/SN3 epimastigotes assessed as change in acetate excretion at IC25 after 96 hrs by 1H NMR analysis relative to control; set-up: scale not given: the % may be the effect or the level left; method in brief: as §1
[9] = Selectivity index, ratio of IC50 for African green monkey Vero cells to IC50 for Trypanosoma cruzi IRHOD/CO/2008/SN3 amastigotes infected in African green monkey Vero cells; assay type: toxicity; settings: read-out: Ratio IC50
[10] = system: Trypanosoma cruzi; experiment: Anti-trypanosomal activity against Trypanosoma cruzi IRHOD/CO/2008/SN3 amastigotes infected in African green monkey Vero cells after 72 hrs by Giemsa-staining based microscopic analysis; assay type: functional, organism-based; settings: IRHOD/CO/2008/SN3, Vero
[11] = system: Trypanosoma cruzi; experiment: Inhibition of PFK in Trypanosoma cruzi IRHOD/CO/2008/SN3 epimastigotes assessed as change in pyruvate excretion at IC25 after 96 hrs by 1H NMR analysis relative to control; set-up: scale not given: the % may be the effect or the level left; method in brief: as §1
[12] = system: Trypanosoma cruzi; experiment: Anti-trypanosomal activity against Trypanosoma cruzi IRHOD/CO/2008/SN3 epimastigotes after 72 hrs by Neubauer hemocytometric method; assay type: functional, organism-based; settings: IRHOD/CO/2008/SN3, 72 h
[13] = system: Trypanosoma cruzi; experiment: Potency index, ratio benznidazole IC50 to test compound IC50 for anti-trypanosomal activity against Trypanosoma cruzi IRHOD/CO/2008/SN3 epimastigotes; assay type: functional
Method in brief: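 Epimastigotes of the SN3 strain were grown in TLM with 10% inactivated FBS at 28 °C in air. Compounds or benznidazole, dissolved in PEG:EtOH (7:3), were added at final levels of 1, 10, 25 and 50 and left for 72 h. Parasites were counted by haemocytometer. IC50 for 50% growth inhibition was fitted by PROBIT, and values are the mean of three experiments.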

Row | pIC50 [1] | pIC50 [2] | SMILES | further results
1 | 4.31 | 4.31 | Cc1cc(NS(=O)(=O)c2ccc(NC(=O)c3ccc(Cl)c(Cl)c3)cc2)no1 | –
2 | 3.95 | – | O=S(=O)(c1ccccc1)n1cnc2ccccc21 | Activity [3]: 16.4%; IC50 [4]: 1770 µM; Activity [5]: -3.24%; selectivity ratio [6]: 196; Activity [7]: -16%; Activity [8]: 3.31%; selectivity ratio [9]: 47.3; IC50 [10]: 37.3 µM; Activity [11]: -13.4%; IC50 [12]: 9 µM
3 | 4.31 | 4.31 | COc1ccc(CC(=O)Nc2ccc(S(=O)(=O)Nc3cc(C)on3)cc2)cc1C | –
4 | 2.23 | 2.23 | O=C(Cc1ccc(F)c(Cl)c1)Nc1ccc(S(=O)(=O)Nc2nncs2)cc1 | –
5 | 3.66 | 3.66 | Cc1cc(NS(=O)(=O)Cc2ccc(NC(=O)Cc3ccc(Cl)c(Cl)c3)cc2)no1 | –
6 | 3.26 | 3.16 | O=C(Cc1ccc(Cl)c(Cl)c1)Nc1ccc(S(=O)(=O)Nc2cccc(O)c2)cc1 | –
7 | 3.06 | 2.96 | Cc1cc(NS(=O)(=O)c2ccc(NC(=O)Cc3ccc(Cl)c(Cl)c3)cc2)n(C)n1 | –
8 | 1.61 | 1.61 | O=C(Cc1ccc(Cl)c(Cl)c1)Nc1ccc(S(=O)(=O)Nc2nccs2)cc1 | –
9 | 3.79 | – | O=S(=O)(c1ccc(C(F)(F)F)cc1)n1cnc2ccccc21 | Activity [3]: 25.8%; IC50 [4]: 460 µM; Activity [5]: 9.92%; selectivity ratio [6]: 74.8; Activity [7]: -7.22%; Activity [8]: 11.8%; selectivity ratio [9]: 19.2; IC50 [10]: 24 µM; Activity [11]: 10.6%; IC50 [12]: 6.2 µM
10 | 3.21 | 3.11 | Cc1cc(NS(=O)(=O)c2ccc(NC(=O)Cc3ccc(Cl)cc3)cc2)no1 | –
11 | 2.96 | 2.86 | Cc1cc(NS(=O)(=O)c2ccc(NC(=O)Cc3ccc(Cl)c(C(F)(F)F)c3)cc2)no1 | –
12 | 3.51 | 3.51 | Cc1cc(NS(=O)(=O)c2ccc(C(=O)NCc3ccc(Cl)c(Cl)c3)cc2)no1 | –
13 | 4.38 | – | Cc1ccc(S(=O)(=O)n2cnc3ccccc32)cc1 | IC50 [4]: 108 µM; selectivity ratio [6]: 4.5; IC50 [12]: 23.8 µM
14 | 2.66 | 2.66 | Cc1cc(NS(=O)(=O)c2ccc(NC(=O)Cc3ccc(F)c(Cl)c3)cc2)no1 | –
15 | 3.74 | – | O=[N+]([O-])c1ccccc1S(=O)(=O)n1cnc2ccccc21 | IC50 [4]: 120 µM; selectivity ratio [6]: 22; Ratio IC50 [13]: 3 - 5; IC50 [12]: 5.5 µM
16 | 4.43 | – | CC(=O)c1ccc(S(=O)(=O)n2cnc3ccccc32)cc1 | IC50 [4]: 656 µM; selectivity ratio [6]: 24.5; IC50 [12]: 26.8 µM
17 | 2.07 | 2.07 | O=C(Cc1ccc(F)c(Cl)c1)Nc1ccc(S(=O)(=O)Nc2nccs2)cc1 | –
18 | 3.81 | 3.81 | Cc1cc(NS(=O)(=O)c2ccc(NC(=O)Cc3ccc(C)c(C)c3)cc2)no1 | –
19 | 3.41 | 3.41 | Cc1cc(N(C)S(=O)(=O)c2ccc(NC(=O)Cc3ccc(Cl)c(Cl)c3)cc2)no1 | –
20 | 2.11 | 2.11 | O=C(Cc1ccc(Cl)c(Cl)c1)Nc1ccc(S(=O)(=O)Nc2ccon2)cc1 | –
21 | 1.72 | 1.72 | O=C(Cc1ccc(Cl)c(Cl)c1)Nc1ccc(S(=O)(=O)Nc2nncs2)cc1 | –
22 | 2.81 | 2.81 | Cc1cc(NS(=O)(=O)c2ccc(NC(=O)Cc3ccc(Cl)c(F)c3)cc2)no1 | –
23 | 4.21 | 4.21 | O=C(Cc1ccc(Cl)c(Cl)c1)Nc1ccc(S(=O)(=O)Nc2ccccc2)cc1 | –
